Data from ChEMBL document CHEMBL1125355, “Novel non-cross resistant diaminoanthraquinones as potential chemotherapeutic agents” (J Med Chem, 1992).

What was measured:
RPMI-8226 [1] = assay: In vitro inhibition of tumor cell growth in the human myeloma 8226 system.; assay type: functional, cell-based
Procedure, shortened: (§1)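 Cells trypsinized, seeded at 7500 cells/well, attached overnight. Serially diluted agent added to quadruplicate cultures; 24 h at 37 °C, 5% CO2, with [3H]thymidine 0.5 μCi/well during the last 4 h. Incorporation counted by scintillation; percent of media-only control from mean CPM. IC50 by linear forecast on a percent control vs log concentration plot.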

MCF7 [2] = assay: In vitro inhibition of tumor cell growth in the human mammary tumor MCF-7 system; assay type: functional, cell-based; procedure, shortened: as §1
RPMI-8226 [3] = assay: In vitro inhibition of tumor cell growth in the human myeloma 8226/ADR system.; assay type: functional, cell-based; procedure, shortened: as §1
MCF7 [4] = assay: In vitro inhibition of tumor cell growth in the human mammary carcinoma MCF-7/ADR system.; assay type: functional, cell-based; procedure, shortened: as §1
Homo sapiens [5] = organism: Homo sapiens; assay: Tumor-specific activity against human ovary tumor type at 0.5 ug/mL concentration after 1 hr exposure time; Activity= no of responses/ no tested, 1/2; assay type: functional, Female gonad
Homo sapiens [6] = organism: Homo sapiens; assay: Compound was tested in vitro for activity in a human tumor cloning system at 5 ug/mL concentration after 1 hr exposure time; assay type: functional
Procedure, shortened: (§2)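 Human tumor cloning assay on single-cell suspensions from patient solid tumors and effusions. Cells were exposed for 1 h at 37 °C in McCoy's 5A with 10% heat-inactivated FCS, washed twice, then plated at 5×10^5 cells/mL in 0.3% agar CMRL 1066 over a feeder layer. Colonies (>50 cells) were counted around day 14. A run was evaluable with ≥20 control colonies and under 30% survival with 200 μg/mL vanadate.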

Homo sapiens [7] = organism: Homo sapiens; assay: Tumor-specific activity against human ovary tumor type at 50 ug/mL concentration after 1 hr exposure time; Activity= no of responses/ no tested, 1/1; assay type: functional, Female gonad
Homo sapiens [8] = organism: Homo sapiens; assay: Compound was tested in vitro for activity in a human tumor cloning system at 5 ug/mL concentration after continuous exposure time; assay type: functional
Procedure, shortened: (§3)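 Human tumor cloning assay on single-cell suspensions from patient solid tumors and effusions. Drug from DMSO stock was mixed into 0.3% agar CMRL 1066 with the cells, at 5×10^5 cells/mL over a feeder layer, and left for continuous exposure. Colonies (>50 cells) were counted around day 14 by inverted microscope. A run was evaluable with ≥20 control colonies and under 30% survival with 200 μg/mL vanadate.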

Homo sapiens [9] = organism: Homo sapiens; assay: Tumor-specific activity against human total tumor type at 0.5 ug/mL concentration after 1 hr exposure time; Activity= no of responses/ no tested, 2/5; assay type: functional
Homo sapiens [10] = organism: Homo sapiens; assay: Tumor-specific activity against human lung, non-small cell tumor type at 0.5 ug/mL concentration after 1 hr exposure time; Activity= no of responses/ no of evaluable, 0/1; assay type: functional
Homo sapiens [11] = organism: Homo sapiens; assay: Tumor-specific activity against human breast tumor type at 50 ug/mL concentration after 1 hr exposure time; Activity= no of responses/ no tested, […]; assay type: functional
Homo sapiens [12] = organism: Homo sapiens; assay: Tumor-specific activity against human gastric tumor type at 50 ug/mL concentration after 1 hr exposure time; Activity= no of responses/ no tested, 1/1; assay type: functional, Stomach
Homo sapiens [13] = organism: Homo sapiens; assay: Compound was tested in vitro for activity in a human tumor cloning system at 50 ug/mL concentration after 1 hr exposure time; assay type: functional; procedure, shortened: as §2
Homo sapiens [14] = organism: Homo sapiens; assay: Tumor-specific activity against human breast tumor type at 5 ug/mL concentration after 1 hr exposure time; Activity= no of responses/ no tested, […]; assay type: functional
Homo sapiens [15] = organism: Homo sapiens; assay: Compound was tested in vitro for activity in a human tumor cloning system at 50 ug/mL concentration after continuous exposure time; assay type: functional; procedure, shortened: as §3
Homo sapiens [16] = organism: Homo sapiens; assay: Tumor-specific activity against human gastric tumor type at 0.5 ug/mL concentration after 1 hr exposure time; Activity= no of responses/ no tested, 1/1; assay type: functional, Stomach
Homo sapiens [17] = organism: Homo sapiens; assay: Tumor-specific activity against human gastric tumor type at 5 ug/mL concentration after 1 hr exposure time; Activity= no of responses/ no tested, 2/2; assay type: functional, Stomach
Homo sapiens [18] = organism: Homo sapiens; assay: Tumor-specific activity against human ovary tumor type at 5 ug/mL concentration after 1 hr exposure time; Activity= no of responses/ no tested, 1/1; assay type: functional, Female gonad
Homo sapiens [19] = organism: Homo sapiens; assay: Tumor-specific activity against human total tumor type at 50 ug/mL concentration after 1 h exposure time; Activity= no of responses/ no tested, 5/5; assay type: functional
Homo sapiens [20] = organism: Homo sapiens; assay: Tumor-specific activity against human lung, non-small cell tumor type at 50 ug/mL concentration after 1 hr exposure time; Activity= no of responses/ no of evaluable, […]; assay type: functional
Homo sapiens [21] = organism: Homo sapiens; assay: Compound was tested in vitro for activity in a human tumor cloning system at 0.5 ug/mL concentration after continuous exposure time; assay type: functional; procedure, shortened: as §3
Homo sapiens [22] = organism: Homo sapiens; assay: Compound was tested in vitro for activity in a human tumor cloning system at 0.5 ug/mL concentration after 1 hr exposure time; assay type: functional; procedure, shortened: as §2
Homo sapiens [23] = organism: Homo sapiens; assay: Tumor-specific activity against human total tumor type at 5 ug/mL concentration after 1 hr exposure time; Activity= no of responses/ no tested, 4/5
Homo sapiens [24] = organism: Homo sapiens; assay: Tumor-specific activity against human breast tumor type at 0.5 ug/mL concentration after 1 hr exposure time; Activity= no of responses/ no tested, 0/1; assay type: functional
Homo sapiens [25] = organism: Homo sapiens; assay: Tumor-specific activity against human colon tumor type at 50 ug/mL concentration after 1 hr exposure time; Activity= no of responses/ no tested,4/5; assay type: functional
Homo sapiens [26] = organism: Homo sapiens; assay: Tumor-specific activity against human total tumor type at 50 ug/mL concentration after 1 hr exposure time; Activity= no of responses/ no tested,8/10; assay type: functional
Homo sapiens [27] = organism: Homo sapiens; assay: Tumor-specific activity against human ovary tumor type at 5 ug/mL concentration after 1 h exposure time; Activity= no of responses/ no tested,2/2; assay type: functional, Female gonad
Homo sapiens [28] = organism: Homo sapiens; assay: Tumor-specific activity against human total tumor type at 5 ug/mL concentration after 1 hr exposure time; Activity= no of responses/ no tested,8/10; assay type: functional
Homo sapiens [29] = organism: Homo sapiens; assay: Tumor-specific activity against human colon tumor type at 5 ug/mL concentration after 1 hr exposure time; Activity= no of responses/ no tested,4/5; assay type: functional
Homo sapiens [30] = organism: Homo sapiens; assay: Tumor-specific activity against human ovary tumor type at 50 ug/mL concentration after 1 hr exposure time; Activity= no of responses/ no tested,2/2; assay type: functional, Female gonad
Homo sapiens [31] = organism: Homo sapiens; assay: Tumor-specific activity against human ovary tumor type at 0.5 ug/mL concentration after 1 hr exposure time; Activity= no of responses/ no tested,2/2; assay type: functional, Female gonad
Homo sapiens [32] = organism: Homo sapiens; assay: Tumor-specific activity against human gastric tumor type at 0.5 ug/mL concentration after 1 hr exposure time; Activity= no of responses/ no tested,1/1; assay type: functional, Stomach
Homo sapiens [33] = organism: Homo sapiens; assay: Tumor-specific activity against human gastric tumor type at 5 ug/mL concentration after 1 hr exposure time; Activity= no of responses/ no tested,1/1; assay type: functional, Stomach
Homo sapiens [34] = organism: Homo sapiens; assay: Tumor-specific activity against human gastric tumor type at 50 ug/mL concentration after 1 hr exposure time; Activity= no of responses/ no tested,1/1; assay type: functional, Stomach
Homo sapiens [35] = organism: Homo sapiens; assay: Tumor-specific activity against human colon tumor type at 0.5 ug/mL concentration after 1 hr exposure time; Activity= no of responses/ no tested,[…]; assay type: functional
Homo sapiens [36] = organism: Homo sapiens; assay: Tumor-specific activity against human breast tumor type at 0.5 ug/mL concentration after 1 hr exposure time; Activity= no of responses/ no tested,0/2; assay type: functional
Homo sapiens [37] = organism: Homo sapiens; assay: Tumor-specific activity against human total tumor type at 0.5 ug/mL concentration after 1 hr exposure time; Activity= no of responses/ no tested,4/10; assay type: functional
Homo sapiens [38] = organism: Homo sapiens; assay: Tumor-specific activity against human breast tumor type at 5 ug/mL concentration after 1 hr exposure time; Activity= no of responses/ no tested,1/2; assay type: functional
Homo sapiens [39] = organism: Homo sapiens; assay: Tumor-specific activity against human breast tumor type at 50 ug/mL concentration after 1 hr exposure time; Activity= no of responses/ no tested,1/2; assay type: functional

Compound `O=C1c2ccccc2C(=O)c2c(NCC(O)CNCc3ccccc3)ccc(NCC(O)CCl)c21` (centres undefined) has an IC50 (RPMI-8226 [1]) of 11100 nM, an IC50 (MCF7 [2]) of 8200 nM and an IC50 (RPMI-8226 [3]) of 14300 nM. It also gave an IC50 (MCF7 [4]) of 12400 nM.
For `CCCNCC(O)CNc1ccc(NCC(O)CCl)c2c1C(=O)c1ccccc1C2=O` (centres undefined), the IC50 (RPMI-8226 [1]) was 9600 nM, the IC50 (MCF7 [2]) was 3450 nM and the IC50 (RPMI-8226 [3]) was 12500 nM. It also gave an IC50 (MCF7 [4]) of 8700 nM.
Work on `CCN(CC)CC(O)CNc1ccc(NCC(O)CCl)c2c1C(=O)c1ccccc1C2=O` (centres undefined) yielded an Activity (Homo sapiens [5]) of 1, a % responders at 5 µg/mL (Homo sapiens [6]) of 80% and an Activity (Homo sapiens [7]) of 2. It also gave a % responders at 5 µg/mL (Homo sapiens [8]) of 100%, an IC50 (RPMI-8226 [1]) of 210 nM and an Activity (Homo sapiens [9]) of 2. The Activity (Homo sapiens [10]) was 0, the Activity (Homo sapiens [11]) was 1 and the Activity (Homo sapiens [12]) was 1. For the same compound, the % responders at 50 µg/mL (Homo sapiens [13]) was 100%, the Activity (Homo sapiens [14]) was 0 and the % responders at 50 µg/mL (Homo sapiens [15]) was 100%. The Activity (Homo sapiens [16]) was 1, the Activity (Homo sapiens [17]) was 1 and the Activity (Homo sapiens [18]) was 2. For the same compound, the Activity (Homo sapiens [19]) was 5, the IC50 (MCF7 [2]) was 430 nM and the IC50 (RPMI-8226 [3]) was 70 nM. For the same compound, the Activity (Homo sapiens [20]) was 1, the % responders at 0.5 µg/mL (Homo sapiens [21]) was 50% and the % responders at 0.5 µg/mL (Homo sapiens [22]) was 40%. For the same compound, the IC50 (MCF7 [4]) was 720 nM, the Activity (Homo sapiens [23]) was 4 and the Activity (Homo sapiens [24]) was 0.
With `CCN(CC)CC(O)CNc1ccc(NCC2CO2)c2c1C(=O)c1ccccc1C2=O.O=C(O)/C=C/C(=O)O` (centres undefined) the Activity (Homo sapiens [25]) was 4, the Activity (Homo sapiens [26]) was 8 and the % responders at 5 µg/mL (Homo sapiens [6]) was 80%. It also gave a % responders at 5 µg/mL (Homo sapiens [8]) of 89%, an IC50 (RPMI-8226 [1]) of 10 nM and an Activity (Homo sapiens [27]) of 2. For the same compound, the Activity (Homo sapiens [28]) was 8, the Activity (Homo sapiens [29]) was 4 and the Activity (Homo sapiens [30]) was 2. The Activity (Homo sapiens [31]) was 2, the % responders at 50 µg/mL (Homo sapiens [13]) was 80% and the Activity (Homo sapiens [32]) was 1. It also gave a % responders at 50 µg/mL (Homo sapiens [15]) of 100%, an Activity (Homo sapiens [33]) of 1 and an Activity (Homo sapiens [34]) of 1. The IC50 (MCF7 [2]) was 40 nM, the IC50 (RPMI-8226 [3]) was 9 nM and the % responders at 0.5 µg/mL (Homo sapiens [21]) was 89%. It also gave an Activity (Homo sapiens [35]) of 1, a % responders at 0.5 µg/mL (Homo sapiens [22]) of 40% and an IC50 (MCF7 [4]) of 20 nM. It also gave an Activity (Homo sapiens [36]) of 0, an Activity (Homo sapiens [37]) of 4 and an Activity (Homo sapiens [38]) of 1. It also gave an Activity (Homo sapiens [39]) of 1.
Compound `CCN(CC)CC(O)CNc1ccc(N)c2c1C(=O)c1ccccc1C2=O` (centres undefined) has an IC50 (MCF7 [2]) of 6000 nM.
`COc1cccc2c1C(=O)c1c(O)c3c(c(O)c1C2=O)C[C@@](O)(C(=O)CO)C[C@@H]3O[C@H]1C[C@H](N)[C@H](O)[C@H](C)O1` [DOXORUBICIN] showed an IC50 (RPMI-8226 [1]) of 33 nM and an IC50 (RPMI-8226 [3]) of 560 nM.
`O=C1c2c(O)ccc(O)c2C(=O)c2c(NCCNCCO)ccc(NCCNCCO)c21` [MITOXANTRONE] showed an IC50 (RPMI-8226 [1]) of 30 nM, an IC50 (MCF7 [2]) of 5 nM and an IC50 (RPMI-8226 [3]) of 180 nM. The IC50 (MCF7 [4]) was 4000 nM.
